Data set [1] deals with HCT 116 colorectal cancer cells. Conditions: cited from earlier work.
The test system of data set [2] is nonsmall cell lung cancer cells (A549). The experiment in a line: MTT cytotoxicity assay, A549. It counts as cell-based. Conditions: for IC50 A549: MTT assay, 72 h incubation, mean ± SD of three independent experiments; for IC50: Homo sapiens, A549, 72 h, read-out: IC50 A549. The method, boiled down: (§1)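 Cells kept in DMEM with 10% FBS and 1% penicillin-streptomycin at 37 °C, 5% CO2. Seeding: A549 5 × 10^3, HeLa 1 × 10^3, Vero 2 × 10^3 cells/well. After 16−18 h, medium replaced with graded compound concentrations for 72 h. MTT 0.5 mg/mL for 3 h; formazan dissolved in DMSO; A570 (reference 630 nm). IC50 by nonlinear regression; doxorubicin positive control.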
(In general: Tetrazolium assays rely on reduction of a dye to a coloured formazan, in cell work by metabolically active cells.)

In another data set the test system is HeLa cells. The experiment in a line: Apoptosis analysis. It counts as cell-based, human. Particulars: both tested concentrations, Figure 4C,D.
In data set [3] the test system is NCI-H187 cancer cell line. Particulars: previously reported; cited from earlier work.
The test system of data set [4] is human cervical carcinoma cells (HeLa). Kind of data set: MTT cytotoxicity assay, HeLa. It counts as cell-based. Conditions: 72 h incubation, mean ± SD of three independent experiments. The essentials:
as §1

In the next data set the test system is Vero cells. Kind of data set: MTT cytotoxicity assay, Vero. It counts as cell-based. Particulars: 72 h incubation, mean ± SD of three independent experiments. The method, boiled down: as §1
The test system of a further data set is A549 cells. The experiment in a line: Apoptosis analysis. It counts as cell-based. Conditions: compared to untreated, Figure 4A,B.

The IC50 is the concentration at which inhibition is half-maximal.

As for `O=C1C[C@@H](c2ccccc2)Oc2cc(O)cc(O)c21` [Compound 4, pinocembrin], in data set [1], the “cytotoxic activity (in words)” value was “exhibit cytotoxic activity”. In data set [2], the “IC50 A549” value was “inactive”. Besides, the “apoptosis induction (in words)” value in the data set on HeLa cells is given as “increased apoptotic cells in a dose-dependent manner”. Besides, the “IC50 NCI-H187” value in data set [3] was “inactive”.
Take `O=C1C[C@@H](c2ccccc2)Oc2cc(O)c(Cc3ccccc3O)c(O)c21` [Compound 5, isochamanetin]: the “IC50 A549” value in data set [2] was “inactive”. In addition, in data set [4], the “IC50 HeLa” value is “inactive”. Also, the “IC50 Vero” value in the data set on Vero cells is “inactive”.
For `O=C1C[C@@H](c2ccccc2)Oc2c(Cc3ccccc3O)c(O)c(Cc3ccccc3O)c(O)c21` [Compound 7, dichamanetin], in data set [2], the IC50 was determined as 14.9 ± 0.6 µM. Also, the “apoptosis induction (in words)” value with A549 cells is “moderate level of apoptosis”. Also, in data set [4], the “IC50 HeLa” value was “inactive”.
As to `COc1cccc2c1C(=O)c1c(O)c3c(c(O)c1C2=O)C[C@@](O)(C(=O)CO)C[C@@H]3O[C@H]1C[C@H](N)[C@H](O)[C@H](C)O1` [doxorubicin, reference compound], the IC50 in data set [2] came out at 0.04 µM.
